From article PMC5709104 (Haematologica, 2017)
Entries after “also recorded” stand apart in the source; their conditions may differ.

What was measured:
MOLM13 cells [1] = assay: Viable cell number and apoptosis by flow cytometry; type: cell-based, human
Method in brief: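 Viable cell number and apoptosis in MOLM13 cells measured by flow cytometry. Single-agent runs used vehicle (0.1% DMSO) or varying doses of test compound for 48 h or 72 h. Combination runs used vehicle (0.2% DMSO), 1 μM cytarabine, test compound (10 or 50 nM) or both, for 48 h. Student's t-test against cytarabine-treated cells.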

resistant cells = settings: cited from earlier work
AXL [2] = settings: cited from earlier work
[3] = system: refractory or relapse AML; settings: single agent; cited from earlier work
MER = MER (Homo sapiens, UniProt Q12866); assay: Cell-based tyrosine kinase inhibition assay; settings: recombinant kinase expressing Ba/F3 cells, 48 hr
FLT3 = FLT3 (Homo sapiens, UniProt P36888); assay: Cell-based tyrosine kinase inhibition assay; settings: recombinant kinase expressing Ba/F3 cells, 48 hr
MV4;11 cells [4] = assay: Viable cell number and apoptosis by flow cytometry; type: cell-based; settings: 10 nM, 48 hours
Method in brief: (§1)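 MV4;11 and OCI-AML3 cells incubated 48 h with vehicle (0.1% DMSO) or varying doses of test compound. Viable cell number and apoptosis measured by flow cytometry.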

OCI-AML3 cells = assay: Viable cell number and apoptosis by flow cytometry; type: cell-based; settings: varying doses, 48 hours, OCI-AML3 (FLT3 WT)
Method in brief: as §1

HL60 cells = assay: Viable cell number and apoptosis by flow cytometry; type: cell-based; settings: FLT3 WT HL60, data not shown
[5] = system: MOLM13 cells in co-culture with MSC; assay: In vitro co-culture system with MSC, viability by flow cytometry; type: cell-based, human; settings: 50 nM, 72 hours
Method in brief: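 MOLM13 cells grown in monoculture or co-cultured with bone marrow-derived mesenchymal stromal cells (patient-derived, IRB-approved). Treated 72 h with vehicle or test compound. Viable cells measured by flow cytometry.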

[6] = system: MOLM13 control shRNA (GFP) cells; assay: Viability and apoptosis by flow cytometry, control shRNA cells; type: cell-based, human; settings: 10 nM, 48 hours
Method in brief: (§2)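 MOLM13 cells carrying control shRNA (GFP target) or p53 shRNA incubated 48 h with varying doses of test compound. Viability and apoptosis measured by flow cytometry. p53 knockdown checked by immunoblot densitometry against tubulin. Student's t-test against GFP control.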

MOLM13 p53 shRNA cells = assay: Viability and apoptosis by flow cytometry, p53 knockdown cells; type: cell-based, human; settings: 10 nM, 48 hours
Method in brief: as §2

MOLM13 cells [7] = assay: DNA synthesis and cell cycle assay; type: cell-based, human; settings: 24 hours
Method in brief: (§3)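 MOLM13 and MV4;11 cells exposed to vehicle or varying doses of test compound for 24 h. Cell cycle status assessed by FX Cycle Violet DNA staining and DNA synthesis by EdU incorporation (Click-It EdU kit), both read by flow cytometry. Student's t-test against vehicle-treated cells.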

MV4;11 cells [8] = assay: DNA synthesis and cell cycle assay; type: cell-based; settings: 24 hours
Method in brief: as §3

[9] = system: MOLM13, MV4:11, OCI-AML3, and HL60 cells; assay: Trypan blue staining of cells collected for RPPA; type: cell-based; settings: all other cases (vehicle or ONO-7475, 24 hours; MOLM13, MV4:11, OCI-AML3, HL60)
MOLM13 cells [10] = assay: Reverse phase protein analysis; type: cell-based, human; settings: RPPA, 10 nM, 50 nM or 100 nM, 24 hours, at least 2-fold
OCI-AML3 = assay: Reverse phase protein analysis; type: cell-based; settings: RPPA, 24 hours, FLT3 WT OCI-AML3
HL60 = assay: Reverse phase protein analysis; type: cell-based; settings: RPPA, 24 hours, FLT3 WT HL60
PLK1 = assay: Immunoblot analysis; type: cell-based; settings: 50 nM or 100 nM, 24 hours, MOLM13 and MV4;11
Method in brief: (§4)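 MOLM13 and MV4;11 cells incubated 24 h with vehicle or varying doses of test compound, then lysed. Total protein separated by SDS-PAGE and immunoblotted, with infrared imaging detection. Densitometry ratios taken to tubulin loading control, or to the total protein for phospho-proteins.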

RB phosphorylation = assay: Immunoblot analysis; type: cell-based; settings: even at the lowest dose, 24 hours, MOLM13 and MV4;11
Method in brief: as §4

AXL [11] = assay: Immunoblot analysis; type: cell-based; settings: even at the lowest dose, 24 hours, MOLM13 and MV4;11
Method in brief: as §4

Cyclin B1 = assay: Immunoblot analysis; type: cell-based; settings: 10 nM, 24 hours, MOLM13 and MV4;11
Method in brief: as §4

CDK1 = assay: Immunoblot analysis; type: cell-based; settings: 10 nM, 24 hours, MOLM13 and MV4;11
Method in brief: as §4

ERK phosphorylation = assay: Immunoblot analysis; type: cell-based; settings: 10 nM, 24 hours, MOLM13
Method in brief: as §4

MCL-1 = assay: Immunoblot analysis; type: cell-based; settings: 24 hours
Method in brief: as §4

FLT3 phosphorylation = assay: Immunoblot analysis; type: cell-based; settings: 10 nM
Method in brief: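 MOLM13 and MV4;11 cells exposed to vehicle or test compound, lysed, total protein resolved by SDS-PAGE, immunoblotted for FLT3 phosphorylation, with infrared imaging detection. Tubulin as loading control.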

phosphorylation of S6 = assay: Immunoblot analysis; type: cell-based; settings: 24 hours, MOLM13
Method in brief: as §4

p38 phosphorylation = assay: Immunoblot analysis; type: cell-based; settings: 24 hours, MOLM13; due to reduction of total p38
Method in brief: as §4

PLK-1 mRNA = assay: qRT-PCR gene expression analysis; type: cell-based; settings: 24 hours; for reduction of PLK-1 mRNA relative to B2M: MOLM13
Method in brief: (§5)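 MOLM13 and MV4;11 cells incubated 24 h with vehicle or varying doses of test compound. Total RNA extracted and reverse transcribed. PLK-1, CDK1 and CCNB1 transcripts quantified by TaqMan qRT-PCR and normalized to B2M.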

CDK1 mRNA = assay: qRT-PCR gene expression analysis; type: cell-based; settings: 10 nM, 24 hours, MOLM13 and MV4;11
Method in brief: as §5

CCNB1 mRNA = assay: qRT-PCR gene expression analysis; type: cell-based; settings: 10 nM, 24 hours, MOLM13 and MV4;11
Method in brief: as §5

AXL mRNA = assay: qRT-PCR gene expression analysis; type: cell-based; settings: 24 hours
MOLM13 luc/gfp cells = assay: Human AML murine xenograft model; type: in vivo, NSG mice
Method in brief: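 MOLM13 cells lentivirally transduced with firefly luciferase/copGFP, injected into NSG mice. Control feed for one week, then control feed or feed containing 0.004% (~6 mg/kg daily; N=5 per group) or 0.013% (~20 mg/kg daily; N=9 control, N=10 treated) test compound. Leukemic burden by weekly IVIS imaging. Sternum (BM) and liver from moribund mice examined by H&E.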

Chain of FLT3 (P36888 27-993): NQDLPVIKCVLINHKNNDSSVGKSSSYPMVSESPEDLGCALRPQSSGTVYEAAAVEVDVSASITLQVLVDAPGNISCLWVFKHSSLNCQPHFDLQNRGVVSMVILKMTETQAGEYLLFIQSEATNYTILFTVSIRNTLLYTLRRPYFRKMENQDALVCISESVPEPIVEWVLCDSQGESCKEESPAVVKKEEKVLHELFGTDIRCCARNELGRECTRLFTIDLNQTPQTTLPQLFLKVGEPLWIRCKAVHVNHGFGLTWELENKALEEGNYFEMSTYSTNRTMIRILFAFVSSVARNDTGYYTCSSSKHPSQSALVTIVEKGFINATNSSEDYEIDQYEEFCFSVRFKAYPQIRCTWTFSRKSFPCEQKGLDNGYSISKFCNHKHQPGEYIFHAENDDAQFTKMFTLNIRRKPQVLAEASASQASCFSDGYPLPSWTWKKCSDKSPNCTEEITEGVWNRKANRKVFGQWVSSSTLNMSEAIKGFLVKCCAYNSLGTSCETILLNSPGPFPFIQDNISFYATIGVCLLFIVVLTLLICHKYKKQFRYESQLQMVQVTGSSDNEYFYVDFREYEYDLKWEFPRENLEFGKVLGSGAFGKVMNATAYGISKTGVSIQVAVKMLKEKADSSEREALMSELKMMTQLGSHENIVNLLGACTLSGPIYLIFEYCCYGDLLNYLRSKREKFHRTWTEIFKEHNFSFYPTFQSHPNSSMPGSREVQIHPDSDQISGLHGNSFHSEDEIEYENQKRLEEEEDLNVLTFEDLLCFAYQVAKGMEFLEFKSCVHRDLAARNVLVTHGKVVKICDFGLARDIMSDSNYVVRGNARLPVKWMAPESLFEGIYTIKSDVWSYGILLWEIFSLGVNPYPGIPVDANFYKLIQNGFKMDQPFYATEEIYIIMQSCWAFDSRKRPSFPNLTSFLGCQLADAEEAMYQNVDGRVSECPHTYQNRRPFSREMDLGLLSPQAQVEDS
Chain of MER (Q12866 21-999): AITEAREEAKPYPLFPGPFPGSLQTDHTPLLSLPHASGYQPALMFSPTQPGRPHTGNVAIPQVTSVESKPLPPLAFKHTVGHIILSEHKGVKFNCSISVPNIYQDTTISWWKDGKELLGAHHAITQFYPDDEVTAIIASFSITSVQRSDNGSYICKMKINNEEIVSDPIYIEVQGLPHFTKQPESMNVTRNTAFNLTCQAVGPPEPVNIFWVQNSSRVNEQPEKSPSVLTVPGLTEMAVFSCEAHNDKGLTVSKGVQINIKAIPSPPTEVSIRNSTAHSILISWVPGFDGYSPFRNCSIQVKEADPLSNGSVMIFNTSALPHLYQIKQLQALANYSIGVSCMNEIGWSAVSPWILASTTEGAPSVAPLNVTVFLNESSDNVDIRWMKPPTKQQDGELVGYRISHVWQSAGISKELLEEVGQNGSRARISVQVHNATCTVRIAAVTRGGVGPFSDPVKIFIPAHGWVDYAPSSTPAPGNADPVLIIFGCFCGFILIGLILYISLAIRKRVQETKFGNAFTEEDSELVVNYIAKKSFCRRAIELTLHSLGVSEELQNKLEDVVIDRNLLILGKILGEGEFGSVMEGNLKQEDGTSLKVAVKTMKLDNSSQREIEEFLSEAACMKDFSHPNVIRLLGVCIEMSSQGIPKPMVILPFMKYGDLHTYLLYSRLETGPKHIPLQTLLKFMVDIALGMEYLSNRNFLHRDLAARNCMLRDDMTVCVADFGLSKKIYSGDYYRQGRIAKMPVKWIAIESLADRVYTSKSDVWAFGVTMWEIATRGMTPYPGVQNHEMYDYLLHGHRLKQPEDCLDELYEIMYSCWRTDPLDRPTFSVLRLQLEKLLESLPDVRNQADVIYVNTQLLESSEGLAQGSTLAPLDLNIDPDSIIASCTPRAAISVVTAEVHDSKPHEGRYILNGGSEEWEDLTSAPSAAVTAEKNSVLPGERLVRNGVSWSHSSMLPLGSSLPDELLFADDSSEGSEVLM

Nc1ccn([C@@H]2O[C@H](CO)[C@@H](O)[C@@H]2O)c(=O)n1 [AraC, Cytarabine, reference compound]
viable cell numbers and apoptosis, single agent (MOLM13 cells [1]; 1 μM AraC alone, 48 hours, MOLM13): effective

Nc1nc(Nc2ccc3c(c2)CC[C@@H](N2CCCC2)CC3)nn1-c1cc2c(nn1)-c1ccccc1CCC2 [BGB324]
sensitisation to a combination of decitabine and vorinostat (resistant cells): could sensitize resistant cells

CCc1nc(C(N)=O)c(Nc2ccc(N3CCC(N4CCN(C)CC4)CC3)c(OC)c2)nc1NC1CCOCC1 [Gilteritinib, gilteritinib]
IC50 (AXL [2]): 0.7 nM
patients achieving some response [3]: 40%
patients exhibiting inhibition of FLT3 phosphorylation [3]: 90%
tolerability [3]: well tolerated

COc1cc2nccc(Oc3ccc(NC(=O)c4cc5c(n(-c6ccccc6)c4=O)CCCC5=O)nc3)c2cc1OC [ONO-7475]
IC50 (MER): 1 nM
IC50 (FLT3): 147 nM
apoptosis (MOLM13 cells [1]; 10 nM, 48 hours, MOLM13): induced apoptosis
reduction of cell viability (MOLM13 cells [1]; 10 nM, 48 hours, MOLM13): > 50%
cells becoming apoptotic (MOLM13 cells [1]; 10 nM, 72 hours, MOLM13): > 70%
viable cells (MOLM13 cells [1]; 10 nM, 72 hours, MOLM13 monoculture): nearly eliminated all viable MOLM13 cells
viable cell numbers and apoptosis, single agent (MOLM13 cells [1]; ONO-7475 alone (10nM or 50 nM), 48 hours, MOLM13): effective
apoptosis (MV4;11 cells [4]): induced apoptosis
reduction of cell viability (MV4;11 cells [4]): > 50%
apoptosis (OCI-AML3 cells): did not induce apoptosis
viable cell number (OCI-AML3 cells): slightly reduced
sensitivity to drug (HL60 cells): resistant
protection of AML cells by MSC from the inhibitor [5]: abrogated most of this effect
apoptosis [6]: without inducing apoptosis
reduction of viability [6]: ~ 55%
apoptosis (MOLM13 p53 shRNA cells): ~ 20%
reduction of viability (MOLM13 p53 shRNA cells): > 70%
suppression of DNA synthesis (MOLM13 cells [7]; 5 nM): > 2 fold
cell cycle status (MOLM13 cells [7]): potently induced G0/G1 arrest
suppression of DNA synthesis (MV4;11 cells [8]; 5 nM): > 2 fold
cell cycle status (MV4;11 cells [8]): potently induced G0/G1 arrest
viable cells (Trypan blue) [9]: > 95%
Proteins increased in MOLM13 cells by ONO-7475 (MOLM13 cells [10]): H2AX (phospho; pS140)
change (i.e., 2-fold) in the level of protein (OCI-AML3): no significant change
change (i.e., 2-fold) in the level of protein (HL60): no significant change
PLK1 protein (PLK1): Little, if any, PLK1 was detected
RB phosphorylation (RB phosphorylation): blocked RB phosphorylation
AXL protein (AXL [11]): induced AXL
Cyclin B1 protein (Cyclin B1): potently suppressed
CDK1 protein (CDK1): potently suppressed
reduction of ERK phosphorylation (ERK phosphorylation): ~ 50%
suppression of MCL-1 (MCL-1; 10 nM, MOLM13): > 80%
reduction of MCL-1 (MCL-1; 100 nM, MV4;11): 50%
p-FLT3 (FLT3 phosphorylation; MOLM13): greatly reduced
p-FLT3 (FLT3 phosphorylation; MV4;11): nearly eliminated
phosphorylation of S6 (phosphorylation of S6): inhibited the phosphorylation of S6
p38 phosphorylation (p38 phosphorylation): p38 phosphorylation was reduced
suppression of PLK-1 mRNA compared with MOLM13 (PLK-1 mRNA; 10 nM and 50 nM, MV4;11): more potently suppressed
reduction of PLK-1 mRNA relative to B2M (PLK-1 mRNA; 10 nM): ~ 60%
reduction of PLK-1 mRNA relative to B2M (PLK-1 mRNA; 50 nM): ~ 80%
reduction of CDK1 mRNA relative to B2M (CDK1 mRNA): at least 60%
reduction of CCNB1 mRNA relative to B2M (CCNB1 mRNA): at least 60%
increase of AXL mRNA relative to B2M (AXL mRNA; 10 nM, MOLM13 and MV4;11): ~ 3.5 fold
increase of AXL mRNA relative to B2M (AXL mRNA; 50 nM, MOLM13): > 6 fold
increase of AXL mRNA relative to B2M (AXL mRNA; 50 nM, MV4;11): > 8 fold
mice with reduced leukemic burden compared to control (IVIS imaging) (MOLM13 luc/gfp cells; 0.004% ONO-7475 feed, Day 14): three out of five
leukemia infiltration in the liver (H&E) (MOLM13 luc/gfp cells; 0.013% ONO-7475 feed): little, if any, AML cells in the liver; also recorded: minimal presence of MOLM13 cells in the liver
